# SENP1 FRET inh: blocks the human SENP1 SUMO protease catalytic domain. inhibition, % at 10 µM. recombinant SENP1 catalytic domain, CyPet-SUMO1-YPet FRET cleavage. hit rate 0.21% among 360,000. Q9P0U3;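 active means inhibition at least 30% at 10 µM, raw YFP signal under a set limit, fluorescence ratio 0.5 to 1.5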;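 further: 0% = enzyme with DMSO and 100% = no enzyme wells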
# Target sequence (Q9P0U3 419-644 limits assumed): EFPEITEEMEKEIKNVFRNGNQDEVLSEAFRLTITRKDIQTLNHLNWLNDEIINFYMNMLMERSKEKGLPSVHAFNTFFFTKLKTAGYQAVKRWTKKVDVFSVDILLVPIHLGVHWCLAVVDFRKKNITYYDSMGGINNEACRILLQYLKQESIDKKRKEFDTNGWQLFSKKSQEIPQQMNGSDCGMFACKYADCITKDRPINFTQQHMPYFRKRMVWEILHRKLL
#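 material = recombinant human SENP1 catalytic domain, His6-tagged | quantity = 20 pM enzyme | reagent = 25 nM SUMO1 FRET substrate | compound dosing = 10 µM single point, 0.5% DMSO | timing = 50 min enzyme reaction, room temperature, light-protected | detection = FRET, CFP and YFP emission | control set = no-enzyme low, enzyme-DMSO high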
# FXN GAA850 act: activators of GAA850 frataxin (FXN) promoter; activation, % at 6 µM; HEK293 lucGAA850 FXN promoter luciferase reporter, 24 h; percent of 10 µM SAHA response; hit rate 0.56% among 360,000;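 active means activation above the average of all compounds screened plus 3 SD, cutoff fixed separately per campaign, cut at about 7.5% in these data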;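 further: 0% = DMSO wells and 100% = 10 µM SAHA wells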
# M18AAP inhibitor: PfM18AAP enzyme inhibition; recombinant PfM18AAP, H-Glu-NHMec fluorogenic cleavage; inhibition, % at 7.35 µM; hit rate 1.2% among 290,000;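 active means inhibition above the campaign mean inhibition over all tested compounds plus 3 SD, cut at about 28% in these data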;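 further: 0% = plate median of test compound wells and 100% = 2 mM ZnCl2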
# AHR act: activates the human aryl hydrocarbon receptor; P35869; AHR-responsive luciferase reporter cells, luminescence; hit rate 2.5% among 320,000; activation, % at 5 µM; in the data active means activation above about 47%;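 further: 0% = vehicle wells and 100% = reference agonist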
# CTSL1 counter: blocks F. hepatica cathepsin L1 in PFM18AAP counter-screen | recombinant F. hepatica cathepsin L1, Z-Leu-Arg-MCA fluorescence | inhibition, % at 5.96 µM | hit rate 0.49% among 300,000 | AID 1906;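 active means inhibition above the mean of all tested compounds plus 3 SD, set per screening campaign, cut at about 17% in these data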;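 further: 0% = plate median of test compound wells and 100% = 1 µM Z-Phe-Ala-diazomethylketone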
# HDAC3 inh: inhibitors of human histone deacetylase 3 | recombinant HDAC3, fluorogenic peptide/trypsin coupled, fluorescence | inhibition, % at 8.3 µM | hit rate 0.15% among 320,000 | AID 2718; in the data active means inhibition above about 26%, passing the limit was not always enough
# Target sequence (O15379 whole entry, looked up): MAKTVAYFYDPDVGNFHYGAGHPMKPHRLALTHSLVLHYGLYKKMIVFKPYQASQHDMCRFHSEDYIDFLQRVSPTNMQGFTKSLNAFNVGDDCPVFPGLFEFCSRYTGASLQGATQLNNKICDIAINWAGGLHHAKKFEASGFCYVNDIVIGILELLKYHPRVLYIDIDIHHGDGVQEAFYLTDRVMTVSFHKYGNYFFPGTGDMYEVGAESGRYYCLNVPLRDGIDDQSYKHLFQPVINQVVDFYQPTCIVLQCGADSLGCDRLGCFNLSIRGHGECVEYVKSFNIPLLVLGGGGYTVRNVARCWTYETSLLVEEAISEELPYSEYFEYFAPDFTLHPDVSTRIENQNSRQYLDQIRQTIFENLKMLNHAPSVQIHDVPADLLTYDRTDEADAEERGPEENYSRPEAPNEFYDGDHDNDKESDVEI
# GAA30 counter: activates GAA30 frataxin promoter, counter-screen for GAA850 activators | shares compounds with FXN GAA850 act | HEK293 lucGAA30 FXN promoter luciferase, 24 h; DMSO = 0%, 5 µM ipriflavone = 100% | activation, % at 6 µM | hit rate 66% among 1,900;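 active means mean activation above the mean of solvent-only control wells plus 3 SD, cut at about 22% in these data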;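 further: counterscreen of GAA850 promoter hits where activity marks nonselective or luminescence artifacts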
# FXN GAA850 conf: GAA850 FXN promoter activation confirmation. hit rate 86% among 1,900. activation, % at 6 µM. shares compounds with FXN GAA850 act. HEK293 lucGAA850 FXN promoter luciferase reporter, 24 h; 100% = activation by SAHA;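 active means mean activation above a set limit taken from the primary screen, cut at about 8% in these data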;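 further: 0% = DMSO wells and 100% = 10 µM SAHA wells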
# Numbers without * were called inactive; nt = not tested or not shown. Sampled rows, rich in hits. Any-hit rate of the full collection: about 4.2%.
SMILES,SENP1 FRET inh,FXN GAA850 act,M18AAP inhibitor,AHR act,CTSL1 counter,HDAC3 inh,GAA30 counter,FXN GAA850 conf
COc1ccc(/C=N\NC(=O)c2sccc2C)cc1Cn1nc(C)cc1C,0.5,8.1*,4.3,57.3*,-7.3,7.1,42.3*,21.8*
COc1ccc(S(=O)(=O)N2CCCCCC2)cc1N(C)S(=O)(=O)c1ccc(C)cc1,1.9,-3.1,2.3,1.8,4.6,nt,nt,nt
COc1ccc(/C=C/S(=O)(=O)NCc2ccccc2)cc1OC,1.1,7.8*,4.0,-0.9,1.0,-4.6,20.4,8.2*
Cc1ccc(Cl)cc1N1CCN(C(=O)CNC(=O)c2ccc(Br)o2)CC1,-1.5,0.2,nt,-2.4,nt,5.3,nt,nt
CCN(C[C@H]1N[C@@](C)(C(=O)OC)[C@H]2C(=O)N(Cc3ccccc3)C(=O)[C@@H]12)C(=O)Nc1ccc(Cl)cc1,-0.4,14.2*,nt,1.9,nt,5.2,36.9*,14.7*
Cc1ccc(SCC(=O)OCC(=O)N(CC(C)C)c2c(N)n(Cc3ccccc3)c(=O)[nH]c2=O)c(C)c1,0.3,-2.2,nt,-0.2,-11.9,-2.1,nt,nt
N#CC1(Nc2ccc(S(N)(=O)=O)cc2)CCCC1,1.4,-0.3,nt,nt,nt,nt,nt,nt
CC1(C)CCC(=O)N2CC[C@H]3C[C@H](OC(=O)Nc4ccccc4)C[C@@H]1[C@H]32,3.7,2.8,-4.8,8.1,-2.1,6.8,nt,nt
COc1ccc(OC)c(CCNC(=O)CC2Oc3ccc(C)cc3NC2=O)c1 (centres undefined),-3.0,-0.4,-10.4,nt,nt,nt,nt,nt
O=C(Nc1cnn(C23CC4CC(CC(C4)C2)C3)c1)c1cnn2cccnc12,1.3,10.2*,-3.1,0.3,-6.9,7.5,107.2*,42.2*
Cc1c(C(=O)Nc2cccnc2Cl)oc2ccccc12,-2.4,7.8*,-6.2,37.7,-2.0,-4.4,128.4*,42.0*
Cc1ccc2nc3ccc(N4CCN(C)CC4)nn3c(=O)c2c1,-29.6,8.2*,3.7,15.1,1.7,-13.5,115.6*,34.4*
c1ccc2sc(-n3cc(C4CCCCC4)nn3)nc2c1,1.5,nt,nt,nt,nt,nt,nt,nt
O=C1Cc2c([nH]c3ccc([N+](=O)[O-])cc23)-c2ccccc2N1,3.4,-0.9,nt,nt,nt,nt,nt,nt
COc1ccccc1Nc1nc(Cl)c(C=O)s1,-38.0,11.5*,1.1,3.4,5.3,-3.6,52.7*,46.8*
Cc1ccc([C@H]2N[C@]3(CCCN(Cc4ccco4)C3=O)[C@H]3C(=O)N(C)C(=O)[C@@H]23)cc1,-1.5,0.0,nt,nt,nt,nt,nt,nt
Clc1nc2sccn2c1/C=N/n1cnc2ccccc21,1.1,9.1*,8.0,36.9,-2.9,-3.2,82.1*,32.1*
COc1ccc(C(=O)N/N=C(\C)CC(=O)NC2CCCCC2)c(OC)c1,2.2,1.3,-5.2,11.9,4.3,2.1,nt,nt
NC(=S)N/N=C/c1cn(-c2ccccc2)nc1-c1cccnc1,0.6,7.8*,3.3,38.9,25.4*,9.0,63.0*,18.6*
CC(OC(=O)Cc1ccc(Br)cc1)C(=O)NC1CCCCC1C (centres undefined),1.2,3.0,-4.0,4.1,-4.0,-7.5,nt,nt
COc1cccc(-c2nc3ccc(C(=O)NC(C)Cc4cccnc4)cc3o2)c1 (centres undefined),1.0,5.9,4.5,29.5,0.4,-31.0,nt,nt
COc1ccc(-c2nc(CS(=O)CC(=O)N3CCOCC3)c(C)o2)cc1OC (centres undefined),0.5,0.6,1.1,-0.7,-8.3,-3.3,nt,nt
CC(=O)Nc1ccc2c(c1)Cc1c-2cc(Br)c(N)c1Br,-1.6,7.6*,nt,nt,nt,nt,62.9*,28.5*
CCOc1ccccc1NC(=S)N1CCN(c2ccccc2F)CC1,3.3,0.8,-15.2,nt,nt,-3.0,nt,nt
O=C(c1ccccc1Cc1ccccc1)N1CCN(S(=O)(=O)c2ccccc2[N+](=O)[O-])CC1,1.9,-1.2,nt,0.9,-1.7,-0.4,nt,nt
SMILES,SENP1 FRET inh,FXN GAA850 act,M18AAP inhibitor,AHR act,CTSL1 counter,HDAC3 inh,GAA30 counter,FXN GAA850 conf
Cc1ccc(C(=O)NCCc2csc(-c3cccnc3)n2)cc1,-3.2,19.9*,4.7,6.5,-1.7,-0.6,76.4*,27.3*
O=[N+]([O-])c1ccc(Sc2ccncn2)c([N+](=O)[O-])c1,0.1,70.7*,nt,nt,nt,nt,-19.6,97.4*
CCCc1cc(C(=O)Nc2cccc(C(C)=O)c2)no1,1.5,24.7*,3.5,5.7,4.5,nt,76.4*,23.3*
CCOc1c(Cl)cc(C(=O)NCCN2CCCCC2)cc1Cl,-3.9,12.6*,-6.2,3.0,0.0,0.0,8.8,5.6
O=[N+]([O-])c1ccc(Sc2cccc3cccnc23)cc1,2.4,9.3*,-4.5,0.5,-0.5,0.1,83.3*,29.5*
O=C(Cc1ccccc1)Nc1cccc(N2C(=O)C=CC2=O)c1,-1.0,9.0*,-11.2,-0.7,-1.2,-5.5,2.6,6.6
c1ccc(CCNc2nc3ccccc3n3nnnc23)cc1,-137.6,1.4,2.8,2.0,-3.8,-4.5,nt,nt
O=C(CSc1ncccn1)Nc1cc(Cl)ccc1[N+](=O)[O-],-1.4,-1.5,6.0,3.5,3.0,-0.1,nt,nt
CN(CC1CCCN(CCc2ccccc2F)C1)C(=O)c1cc2ccccc2o1 (centres undefined),-14.8,4.0,nt,nt,nt,nt,nt,nt
COc1ccc(C(O)c2nc(-c3cccs3)cs2)cc1 (centres undefined),4.1,1.9,nt,nt,nt,nt,nt,nt
O=C(c1ccccc1)c1cc2cc(Cl)ccc2[nH]1,0.9,8.3*,-2.9,4.0,5.9,1.9,86.8*,35.4*
O=C(O)CCCN1C(=O)c2cccc3cccc(c23)C1=O,-0.8,-1.8,-1.9,-2.6,5.7,-15.3,nt,nt
Clc1ccc(CSc2ncn[nH]2)cc1,2.6,0.4,19.0,-3.3,-1.9,3.3,nt,nt
CC1(C)Cc2c(c(-c3ccco3)nc3sc4c(NCCCO)ncnc4c23)CO1,-17.3,7.7*,-24.0,2.6,-1.4,0.8,9.3,14.4*
COc1ccc(OCc2nc(N)nc(Nc3ccc(C)cc3)n2)cc1,-0.8,8.8*,0.6,64.8*,1.6,-0.9,67.3*,25.0*
c1ccc(C2=NN(c3ccccc3)CC2)cc1,-133.2,7.7*,0.2,27.5,2.3,nt,107.5*,30.2*
Cc1ccc(/C=C/c2ccc3cccc(O)c3n2)s1,-11.1,4.1,7.8,36.0,9.8,2.1,nt,nt
Clc1nc(-c2ccccc2)c2ccccc2n1,1.6,3.8,-0.6,-1.0,0.2,-1.0,nt,nt
O=C(NCCc1ccc(F)cc1)c1coc(=O)c(Br)c1,0.9,10.2*,-14.6,0.3,3.7,-2.2,-5.6,17.0*
Cc1ccccc1NC(=S)NC(=O)c1cncc(Br)c1,3.0,1.7,0.1,41.4,-0.7,-8.5,nt,nt
COc1ccccc1CNC(=O)[C@H](C)NC(=O)C1CCN(C(=O)[C@@H]2CCCN2C(=O)OC(C)(C)C)CC1,-1.0,-0.1,-2.6,0.2,-0.9,2.4,nt,nt

# High-throughput results deposited in PubChem BioAssay by several laboratories.
